Sampled rows, rich in hits. Any-hit rate of the full collection: about 1.7%.
STEP block: inhibitors of human striatal-enriched phosphatase STEP | AID 588621 | hit rate 0.25% among 360,000 | inhibition, % at 20 µM | recombinant STEP, OMFP fluorogenic substrate, fluorescence;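 active means inhibition at 20 µM, scaled per plate between control wells, above about 37%, limit read from the data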
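material = STEP tyrosine phosphatase | reagent = fluorogenic phosphatase substrate OMFP at 25 µM final | doses = single compound dose of 20 µM, 1% DMSO final | schedule = 20 min reaction, room temperature, in the dark | measured by = fluorescence, 480/540 nm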
DNMT1 inh: inhibitors of human DNMT1 | P26358 | DNMT1 molecular beacon, Hinp1I cleavage, fluorescence | inhibition (reported as % activation of signal), % at 10 µM | hit rate 0.83% among 360,000 | AID 588458; in the data active means inhibition above about 50%
Scp-1 inhibitor: Scp-1 (human) phosphatase inhibition | Q9GZU7 | Recombinant Scp1, phosphopeptide, malachite green phosphate absorbance | inhibition, % at 20 µM | hit rate 0.88% among 340,000 | AID 493091;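 active means inhibition above about 50% at 20 µM, limit read from the data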
Target sequence (Q9GZU7 76-261 limits assumed): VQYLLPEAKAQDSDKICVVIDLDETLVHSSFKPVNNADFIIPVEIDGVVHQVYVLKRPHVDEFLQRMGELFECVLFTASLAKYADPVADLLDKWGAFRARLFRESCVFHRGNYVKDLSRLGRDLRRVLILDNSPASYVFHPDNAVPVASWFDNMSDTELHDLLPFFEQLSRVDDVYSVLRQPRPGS
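Test system: SCP-1 phosphatase catalytic domain, residues 76-261 | Compound dosing: One concentration, 20 µM, with 1.0% DMSO | Schedule: 45 min room-temperature reaction, 5 min colour, 30 min stabiliser | Detection: Absorbance at 630 nm | Read-out basis: % inhibition of SCP-1 phosphate liberation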
SUMO1 PPI mod: alters human SUMO1 binding to SIM partners. P63165. SUMO1 binding to a labelled peptide, TR-FRET, 1 h. inhibition, % at 20 µM. hit rate 0.33% among 360,000. AID 602429; in the data active means inhibition above about 37%
Target sequence (P63165 whole entry, looked up): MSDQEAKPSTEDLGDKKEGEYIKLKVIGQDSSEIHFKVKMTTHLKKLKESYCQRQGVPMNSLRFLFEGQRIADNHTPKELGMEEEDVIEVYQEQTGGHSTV
LMPTP block: blocks human LMPTP phosphatase | recombinant LMPTP-A, OMFP fluorogenic substrate, fluorescence intensity | inhibition, % at 20 µM | AID 651560 | hit rate 0.22% among 360,000;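 active means compounds that cut the enzyme signal by at least half of the control window in the single-dose screen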
Target sequence (P24666 whole entry, looked up): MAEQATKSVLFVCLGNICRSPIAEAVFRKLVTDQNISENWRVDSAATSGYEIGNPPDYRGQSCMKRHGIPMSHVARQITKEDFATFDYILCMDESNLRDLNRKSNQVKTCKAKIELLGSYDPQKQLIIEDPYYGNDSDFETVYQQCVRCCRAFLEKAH
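Assay system: LMPTP-A, protein tyrosine phosphatase of low molecular weight / Medium: pH 6.0 Bis-Tris buffer with DTT and Triton X-100 / Schedule: 50 min enzyme reaction at room temperature, protected from light / Measured by: endpoint fluorescence intensity from OMFP dephosphorylation / Read-out basis: % inhibition relative to no-enzyme and uninhibited control wells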
STEP inh conf: confirmation of human STEP phosphatase inhibitors; shares compounds with STEP block; recombinant STEP, OMFP fluorogenic substrate, fluorescence; inhibition, % at 20 µM; hit rate 32% among 520; call rule not given here
Hits are given with their value; . = inactive; / = no result shown; + = active, no number.

SMILES	STEP block	DNMT1 inh	Scp-1 inhibitor	SUMO1 PPI mod	LMPTP block	STEP inh conf
O=C1C(=O)N(CCCO)C(c2ccc(Br)cc2)/C1=C(\O)c1ccc(Br)cc1 (configuration not stated)	41.3	.	.	.	.	37.6
COc1ccccc1Nc1nnc(SCC(=O)N2CCCC2=O)s1	.	.	.	.	.	/
C/C(=N\NC(=O)c1ccc(Cl)cc1)c1ccc(Br)s1	.	.	.	.	.	/
COc1ccc(NC(=O)CS(=O)c2ccc(Cl)c(Cl)c2)cc1 (configuration not stated)	.	.	.	.	.	/
CSc1nnc(C)c(=O)n1COC(=O)COc1ccccc1	.	.	.	.	.	/
S=c1nc[nH]c2c1ncn2-c1ccc(Cl)cc1	85.7	.	.	.	.	37.7
O=[N+]([O-])c1nn(-c2ccc(Cl)cc2)n(O)c1=NCc1cccnc1	.	.	.	.	.	/
NC(=O)NC(=O)C(Nc1ccc(N2CCCCC2)cc1)c1ccccc1 (configuration not stated)	.	.	.	.	.	/
Cn1c(CC(=O)NNC(=O)c2cncc(Br)c2)nc2ccccc21	.	.	.	.	.	/
O=C(Nc1ncccc1O)c1ccc(Oc2ccccc2)cc1	.	.	.	.	.	/
CCc1ccccc1NC(=O)CCS(=O)(=O)c1ccc(Br)cc1	.	.	.	.	.	/
CN(c1ccccc1)c1cc(Br)nc(Br)c1	.	.	.	.	.	/
COc1ccc(NC(=O)c2cc(=O)c3ccccc3o2)cc1Cl	42	.	.	.	.	28
CC(=NNC(=S)N1CC2CCC(CC2)C1)c1cccc(C)n1	59	.	.	.	.	+
Cc1cccc(N2CCN(S(=O)(=O)c3ccc4c(c3)CCN4C(=O)CCC(=O)O)CC2)c1C	40.7	.	.	.	.	.
Cc1ccc(C)c(OCC(=O)NNC(=O)c2ccc(NC(=O)C3CC3)cc2)c1	.	.	.	.	.	/
Cc1csc(NC(=O)CCCC(=O)O)c1-c1nc2ccccc2s1	92.7	.	.	.	.	.
NC(=O)CSc1nc2cc(S(=O)(=O)N3CCOCC3)ccc2o1	56	.	.	.	.	.
Cc1ccccc1N1CCN(C(=S)c2ccc(-c3cccc([N+](=O)[O-])c3)o2)CC1	44.3	.	.	.	.	25.9
COc1ccc(NC(=S)N2CCN(c3ncccn3)CC2)c(OC)c1	85	.	.	.	.	.
O=C(OC1CCOC1=O)c1ccccc1C(=O)c1ccc(Cl)c([N+](=O)[O-])c1 (configuration not stated)	.	.	.	.	.	/
O=S(=O)(Nc1ccc(Cl)cc1)c1ccc(N2CCOCC2)c(NC(=S)NCCN2CCOCC2)c1	92	.	.	.	.	71
Cc1cc(C)cc(NC(=S)NC2CC3CCCC(C2)N3C2CCCC2)c1 (configuration not stated)	40.5	.	.	.	.	.
CN1CCN(C(=O)/C=C/c2ccc3c(c2)OCO3)CC1	57	.	.	.	.	.
CCCCn1c(SCC(=O)NCc2ccco2)nnc1-c1ccco1	.	.	.	.	.	/
SMILES	STEP block	DNMT1 inh	Scp-1 inhibitor	SUMO1 PPI mod	LMPTP block	STEP inh conf
COc1ccnc(CSC(N)=Nc2ccccc2OC)c1	35	.	.	.	.	.
CC1(C)Cc2c(sc(N)c2C#N)C(C)(C)N1	44	.	.	.	.	.
COC(=O)[C@@]1(C)[C@H]2C(=O)N(Cc3ccccc3)C(=O)[C@H]2[C@H]2CN=C(SCc3ccc(C)cc3)N21	.	.	.	.	.	/
Cc1cc(-c2n[nH]c(=S)n2/N=C/c2ccc(Cl)c([N+](=O)[O-])c2)n[nH]1	.	.	.	.	.	/
COC(=O)[C@@]12CCCCN1[C@H](c1ccc(SC3CCCCC3)c(OC)c1)[C@@H]1C(=O)N(C)C(=O)[C@@H]12	.	.	.	.	.	/
COCC1=C(C(=O)OC(C)OC(=O)OC(C)C)N2C(=O)[C@@H](NC(=O)/C(=N\OC)c3csc(N)n3)[C@H]2SC1 (some centres not stated)	.	.	.	.	.	/
C/C(O)=c1/c(=O)nc2cccc3c2=c1c1ccccc1c3=O	.	.	.	.	.	/
O=C(O)Cn1cnc2c(=S)nc[nH]c21	.	.	.	.	.	/
COc1ccccc1C(C)Nc1ccc(S(=O)(=O)N2CCN(C)CC2)cc1[N+](=O)[O-] (configuration not stated)	.	.	.	.	.	/
COc1ccc(N(C(=O)C(C)C)S(=O)(=O)c2cccs2)cc1	44	.	.	.	.	.
O=C(c1ccc(Br)cc1)N1CCN(Cc2ccccc2)CC1	.	.	.	.	.	/
COc1ccc(S(=O)(=O)N=C2C=C(C)C(=O)C(C)=C2)cc1	45	.	.	.	.	.
COc1cc(NC(=S)N2CCN(CCO)CC2)c(OC)cc1Cl	.	.	.	.	.	/
S=C(c1cn(CCOc2ccccc2)c2ccccc12)N1CCCC1	97	.	.	.	.	63
O=C1CCCN1CCCNC(=S)Nc1ccc(F)cc1	43	.	.	.	.	.
O=C1[C@@H]2[C@@H]3C[C@@H]([C@H]4ON=C(c5ccc(Cl)cc5)[C@@H]34)[C@@H]2C(=O)N1c1ccc2c(c1)OCO2	46.5	.	.	.	.	.
COc1cc2cnc(-c3ccccc3)c(-c3ccc(C#N)cc3)c2cc1OC	.	.	.	.	.	/
O=C(O)c1cc(NC(=O)c2cccc(N3C(=O)c4ccccc4C3=O)c2)cc(C(=O)O)c1	.	.	.	.	.	/
Cc1cc2nc(/C=C/c3nc4cc(C)c(C)cc4[nH]3)[nH]c2cc1C	46.2	.	.	.	.	.
OCCN1CCN(C(=S)c2ccc(Cl)c(Cl)c2)CC1	90	.	.	.	.	60
COc1ccccc1NS(=O)(=O)c1ccc(NN=C2CCCCC2)c([N+](=O)[O-])c1	92	.	.	.	.	.
Cc1cccc(C)c1NC(=S)N(Cc1ccco1)C1CCN(C(C)C)CC1	46.2	.	.	.	.	.
Cc1ccccc1N(CC(=O)NCCSCc1ccccc1)S(C)(=O)=O	.	.	.	.	.	/
CCN1CCN(CCCN(Cc2ccco2)C(=S)Nc2cc(Cl)ccc2C)CC1	41	.	.	.	.	.
O=C(N/N=C/c1ccccn1)c1cc(-c2ccc(Cl)s2)[nH]n1	41.6	.	.	.	.	.
O=[N+]([O-])c1ccc2[nH]ccc2c1	/	/	/	.	.	/
CN(C(=O)c1cccc(NC(=O)Cc2ccc(NC(=O)C3CCN(C(=O)C4CCC4)CC3)cc2)c1)C1CCCC1	.	.	.	.	.	/
Cc1ccc(C(=O)N/C(=C\c2ccccc2)C(=O)OCc2ccccc2)cc1	60	.	.	.	.	.
